The target of assay [1] is T1, Adenosine receptor A3 (Rattus norvegicus, UniProt P28647).
T1 sequence (P28647 whole entry): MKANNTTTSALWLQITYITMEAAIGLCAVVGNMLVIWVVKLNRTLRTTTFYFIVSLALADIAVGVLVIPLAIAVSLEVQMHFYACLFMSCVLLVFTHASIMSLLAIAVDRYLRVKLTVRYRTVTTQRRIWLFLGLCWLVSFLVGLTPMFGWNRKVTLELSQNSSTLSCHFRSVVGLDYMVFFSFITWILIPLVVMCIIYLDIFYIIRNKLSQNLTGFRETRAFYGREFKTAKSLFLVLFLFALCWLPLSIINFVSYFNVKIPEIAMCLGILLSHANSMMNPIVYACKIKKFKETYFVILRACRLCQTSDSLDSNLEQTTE
As to the kind of experiment: Binding affinity at rat adenosine A3 receptor in RBL-2H3 cells. Type of assay: cell-based. The gist of the method: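 Rat A3 receptors endogenously expressed in RBL-2H3 cells; displacement of [125I]AB-MECA at 1 nM in 50 mM Tris, 10 mM Mg2+, 1 mM EDTA, pH 8.0. Nonspecific binding defined with 100 μM R-PIA. Filtration on GF/B filters. At least five competitor concentrations. IC50 by nonlinear regression, converted to Ki by Cheng–Prusoff (Kd 1.46 nM). Three independent experiments in duplicate.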

Another assay addresses T2, Adenosine receptor A1 (Rattus norvegicus, UniProt P25099).
T2 sequence (P25099 whole entry): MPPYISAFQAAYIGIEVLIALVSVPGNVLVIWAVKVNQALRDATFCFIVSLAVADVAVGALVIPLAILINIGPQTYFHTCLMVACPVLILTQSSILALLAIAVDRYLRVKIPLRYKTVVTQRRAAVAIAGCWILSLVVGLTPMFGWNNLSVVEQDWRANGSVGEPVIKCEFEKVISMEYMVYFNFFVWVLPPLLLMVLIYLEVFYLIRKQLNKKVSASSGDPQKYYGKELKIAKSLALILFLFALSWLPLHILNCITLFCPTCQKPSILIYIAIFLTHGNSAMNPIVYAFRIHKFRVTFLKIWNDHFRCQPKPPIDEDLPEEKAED
The assay is described as follows: Binding affinity at rat brain Adenosine A1 receptor. In outline: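 Rat cerebral cortex membranes labelled with [3H]R-PIA. Adenosine deaminase 3 units/mL present during membrane preparation, during a 30 min preincubation at 30 °C and during incubation. Filtration on GF/B filters. At least five competitor concentrations spanning 3 log units. […] Three independent experiments in duplicate.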

Assay [2] deals with T3, Adenosine receptor A3 (Homo sapiens, UniProt P0DMS8).
T3 sequence (P0DMS8 whole entry): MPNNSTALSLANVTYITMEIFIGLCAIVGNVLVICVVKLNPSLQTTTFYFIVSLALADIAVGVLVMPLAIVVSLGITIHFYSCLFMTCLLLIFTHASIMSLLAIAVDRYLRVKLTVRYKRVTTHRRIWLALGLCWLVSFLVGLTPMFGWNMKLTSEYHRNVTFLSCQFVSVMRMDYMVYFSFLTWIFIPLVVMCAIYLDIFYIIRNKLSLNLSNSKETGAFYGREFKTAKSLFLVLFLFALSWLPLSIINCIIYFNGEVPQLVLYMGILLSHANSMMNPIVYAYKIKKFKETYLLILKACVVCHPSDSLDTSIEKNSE
As to the kind of experiment: Binding affinity at wild-type Adenosine A3 receptor expressed in COS-7 cells. Type of assay: cell-based.

Assay [3] deals with Adenosine receptor A3 (Homo sapiens, UniProt P0DMS8, H272E). As to the kind of experiment: Binding affinity at Mutant (H272E) human adenosine A3 receptor expressed in COS-7 cells. Type of assay: cell-based.
Adenosine receptor A3 (Homo sapiens, UniProt P0DMS8, H272E), sequence (P0DMS8 whole entry H272E): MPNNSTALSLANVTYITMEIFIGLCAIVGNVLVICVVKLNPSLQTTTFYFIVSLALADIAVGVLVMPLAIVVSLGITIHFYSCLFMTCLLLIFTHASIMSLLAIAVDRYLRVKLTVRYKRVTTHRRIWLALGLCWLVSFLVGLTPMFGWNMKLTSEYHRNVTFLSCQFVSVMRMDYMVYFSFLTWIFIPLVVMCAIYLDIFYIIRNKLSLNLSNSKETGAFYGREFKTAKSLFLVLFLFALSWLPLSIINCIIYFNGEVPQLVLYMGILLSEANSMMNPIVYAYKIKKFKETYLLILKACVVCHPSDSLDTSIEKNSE
Assay [4] addresses T1, Adenosine receptor A3. As to the kind of experiment: Binding affinity at rat adenosine A3 receptor in CHO cells. Type of assay: cell-based.

As to `NC[C@H]1O[C@@H](n2cnc3c(N)ncnc32)[C@H](O)[C@@H]1O`, the inhibition constant Ki – broadly, a measure of affinity in units of concentration, obtained from inhibition or displacement – is > 10 µM at Adenosine receptor A3 [1], > 10 µM at Adenosine receptor A1, 1000 µM on Adenosine receptor A3 [2] and 0.425 µM on Adenosine receptor A3 [3].
As to `Nc1ncnc2c1ncn2[C@@H]1O[C@H](CO)[C@@H](N)[C@H]1O`, the Ki is 84 µM at Adenosine receptor A3 [1], > 10 µM at Adenosine receptor A1, 0.442 µM at Adenosine receptor A3 [2] and 0.075 µM on Adenosine receptor A3 [3].
For `CNC(=O)[C@@H]1C[C@H](N)[C@H](n2cnc3c(NCc4cccc(I)c4)nc(Cl)nc32)O1`, the Ki at Adenosine receptor A3 [4] was found to be 3.4 µM; on Adenosine receptor A1, 6.69 µM; on Adenosine receptor A3 [2] it was 0.0046 µM; on Adenosine receptor A3 [3], 0.0023 µM.
On to `NCCNC(=O)[C@H]1O[C@@H](n2cnc3c(N)ncnc32)[C@H](O)[C@@H]1O`, for which the inhibition constant (Ki) was 14.7 µM at Adenosine receptor A3 [4] and > 10 µM at Adenosine receptor A1.
With `N=C(N)N[C@H]1[C@@H](O)[C@H](n2cnc3c(N)ncnc32)O[C@@H]1CO`, the figures for the inhibition constant Ki on Adenosine receptor A1, on Adenosine receptor A3 [2] and on Adenosine receptor A3 [3] were > 10 µM, 0.13 µM and 0.0333 µM, respectively.
For `Nc1nc2ccc(Cl)cc2c2nc(-c3ccco3)nn12` [CGS-15943], the Ki on Adenosine receptor A3 [2] came to 0.253 µM; on Adenosine receptor A3 [3] it was 3.26 µM.
Take `N[C@H]1[C@@H](O)[C@H](n2cnc3c(NCc4cccc(I)c4)ncnc32)O[C@@H]1CO`: the Ki on Adenosine receptor A1 was 8.1 µM; at Adenosine receptor A3 [2] it was 0.87 µM; on Adenosine receptor A3 [3], 0.32 µM.
Consider `N[C@@H]1[C@@H](O)[C@H](n2cnc3c(NC4CCCC4)ncnc32)O[C@@H]1CO`, for which the inhibition constant (Ki) at Adenosine receptor A3 [1] was > 10 µM; at Adenosine receptor A1, > 10 µM; on Adenosine receptor A3 [2], 0.00054 µM; on Adenosine receptor A3 [3] it was 0.00019 µM.
Take `Nc1ncnc2c1ncn2[C@@H]1O[C@H](CO)[C@@H](O)[C@H]1N`: the Ki at Adenosine receptor A3 [1] was > 10 µM; on Adenosine receptor A1, > 10 µM; at Adenosine receptor A3 [2] it was 1000 µM; on Adenosine receptor A3 [3], 0.301 µM.
Regarding `Nc1nc(Cl)nc2c1ncn2[C@@H]1O[C@H](CO)[C@@H](O)[C@H]1O`, the inhibition constant Ki at Adenosine receptor A3 [2] was 0.65 µM; at Adenosine receptor A3 [3], 11.6 µM.

For the origin of these results see ChEMBL document CHEMBL1134644 (J Med Chem, 2001).
